Assay results from ChEMBL document CHEMBL4033651, “Exploration of flexible phenylpropylurea scaffold as novel cardiac myosin activators for the treatment of systolic heart failure” (Eur J Med Chem, 2017).

Tests used:
Type in all cases: functional
[1] = system: Rattus norvegicus; test: Effect on hemodynamic parameters in Sprague-Dawley rat heart assessed as heart rate at 128 ug/kg/min (reference value: 274 bpm)
[2] = system: Rattus norvegicus; test: Effect on hemodynamic parameters in Sprague-Dawley rat heart assessed as dPdT min at 64 ug/kg/min (reference value: -4611 mmHg/s)
[3] = system: Rattus norvegicus; test: Effect on hemodynamic parameters in Sprague-Dawley rat heart assessed as heart rate at 8 ug/kg/min (reference value: 260 to 322 bpm)
[4] = system: Rattus norvegicus; test: Effect on hemodynamic parameters in Sprague-Dawley rat heart assessed as end-diastolic pressure at 64 ug/kg/min (reference value: 9.64 mmHg)
[5] = system: Rattus norvegicus; test: Effect on hemodynamic parameters in Sprague-Dawley rat heart assessed as dPdT max at 64 ug/kg/min (reference value: 4162 mmHg/s)
[6] = system: Rattus norvegicus; test: Effect on hemodynamic parameters in Sprague-Dawley rat heart assessed as end-systolic pressure at 64 ug/kg/min (reference value: 87.48 mmHg)
[7] = system: Rattus norvegicus; test: Positive inotropic activity in Sprague-Dawley rat heart assessed as ejection fraction at 4 ug/kg/min for 3 mins by echocardiographic analysis (reference value: 67.16 to 85.81%)
In short: (§1)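 Seven-week-old male Sprague-Dawley rats under 1.5 % isoflurane via nosecone. Drug given through a right internal jugular vein central line. Left ventricular fractional shortening and ejection fraction measured by echocardiography with and without sample, expressed as % increase.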

[8] = system: Rattus norvegicus; test: Positive inotropic activity in Sprague-Dawley rat heart assessed as left ventricular internal diameter end diastole at 8 ug/kg/min for 3 mins by echocardiographic analysis (reference value: 5.66 to 7.80 mm)
In short: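 Male Sprague-Dawley rats, seven weeks old, anaesthetised with 1.5 % isoflurane given by nosecone. Compound infused through the right internal jugular vein, used as a central venous line. Left ventricular dimensions measured by echocardiography.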

[9] = system: Rattus norvegicus; test: Effect on hemodynamic parameters in Sprague-Dawley rat heart assessed as dPdT min at 128 ug/kg/min (reference value: -4611 mmHg/s)
[10] = system: Rattus norvegicus; test: Effect on hemodynamic parameters in Sprague-Dawley rat heart assessed as dPdT max at 16 ug/kg/min (reference value: 4162 to 5214 mmHg/s)
[11] = system: Rattus norvegicus; test: Effect on hemodynamic parameters in Sprague-Dawley rat heart assessed as end-diastolic pressure at 32 ug/kg/min (reference value: 9.64 mmHg)
[12] = system: Rattus norvegicus; test: Effect on hemodynamic parameters in Sprague-Dawley rat heart assessed as end-systolic pressure at 16 ug/kg/min (reference value: 87.48 to 97.85 mmHg)
[13] = system: Rattus norvegicus; test: Effect on hemodynamic parameters in Sprague-Dawley rat heart assessed as end-systolic pressure at 128 ug/kg/min (reference value: 87.48 mmHg)
[14] = system: Rattus norvegicus; test: Positive inotropic activity in Sprague-Dawley rat heart assessed as fractional shortening at 4 ug/kg/min for 3 mins by echocardiographic analysis (reference value: 38.60 to 55.81%); in short: as §1
[15] = system: Rattus norvegicus; test: Effect on hemodynamic parameters in Sprague-Dawley rat heart assessed as end-systolic pressure at 8 ug/kg/min (reference value: 87.48 to 97.85 mmHg)
[16] = system: Rattus norvegicus; test: Effect on hemodynamic parameters in Sprague-Dawley rat heart assessed as end-diastolic pressure at 128 ug/kg/min (reference value: 9.64 mmHg)
[17] = system: Rattus norvegicus; test: Effect on hemodynamic parameters in Sprague-Dawley rat heart assessed as heart rate at 64 ug/kg/min (reference value: 274 bpm)
[18] = system: Rattus norvegicus; test: Effect on hemodynamic parameters in Sprague-Dawley rat heart assessed as end-systolic pressure at 32 ug/kg/min (reference value: 87.48 mmHg)
[19] = system: Rattus norvegicus; test: Effect on hemodynamic parameters in Sprague-Dawley rat heart assessed as dPdT max at 128 ug/kg/min (reference value: 4162 mmHg/s)
[20] = system: Rattus norvegicus; test: Effect on hemodynamic parameters in Sprague-Dawley rat heart assessed as dPdT max at 32 ug/kg/min (reference value: 4162 mmHg/s)
[21] = system: Rattus norvegicus; test: Effect on hemodynamic parameters in Sprague-Dawley rat heart assessed as dPdT min at 32 ug/kg/min (reference value: -4611 mmHg/s)
[22] = system: Rattus norvegicus; test: Effect on hemodynamic parameters in Sprague-Dawley rat heart assessed as heart rate at 32 ug/kg/min (reference value: 274 bpm)
[23] = system: Rattus norvegicus; test: Effect on hemodynamic parameters in Sprague-Dawley rat heart assessed as end-diastolic pressure at 4 ug/kg/min (reference value: 7.68 to 9.83 mmHg)
[24] = system: Rattus norvegicus; test: Effect on hemodynamic parameters in Sprague-Dawley rat heart assessed as heart rate at 2 ug/kg/min (reference value: 322 bpm)
[25] = system: Rattus norvegicus; test: Effect on hemodynamic parameters in Sprague-Dawley rat heart assessed as dPdT min at 4 ug/kg/min (reference value: -5462 to -4898 mmHg/s)
[26] = system: Rattus norvegicus; test: Effect on hemodynamic parameters in Sprague-Dawley rat heart assessed as end-diastolic pressure at 2 ug/kg/min (reference value: 7.68 mmHg)
[27] = system: Rattus norvegicus; test: Effect on hemodynamic parameters in Sprague-Dawley rat heart assessed as end-systolic pressure at 2 ug/kg/min (reference value: 97.85 mmHg)
[28] = system: Rattus norvegicus; test: Effect on hemodynamic parameters in Sprague-Dawley rat heart assessed as dPdT min at 2 ug/kg/min (reference value: -5462 mmHg/s)
[29] = system: Rattus norvegicus; test: Effect on hemodynamic parameters in Sprague-Dawley rat heart assessed as heart rate at 4 ug/kg/min (reference value: 260 to 322 bpm)
[30] = system: Rattus norvegicus; test: Effect on hemodynamic parameters in Sprague-Dawley rat heart assessed as end-systolic pressure at 4 ug/kg/min (reference value: 94.65 to 97.85 mmHg)
[31] = system: Rattus norvegicus; test: Effect on hemodynamic parameters in Sprague-Dawley rat heart assessed as dPdT max at 2 ug/kg/min (reference value: 5214 mmHg/s)
[32] = system: Rattus norvegicus; test: Effect on hemodynamic parameters in Sprague-Dawley rat heart assessed as dPdT max at 4 ug/kg/min (reference value: 4985 to 5214 mmHg/s)

O=C(NCCCc1ccccc1)NCc1ccccc1 showed an Activity [1] of 284 bpm, an Activity [2] of -6138 mmHg/s and an Activity [3] of 271 bpm. For the same compound, the Activity [4] was 16.85 mmHg, the Activity [5] was 5382 mmHg/s and the Activity [6] was 108.41 mmHg. The Activity [7] was 76.44%, the Activity [8] was 5.97 mm and the Activity [9] was -6346 mmHg/s. For the same compound, the Activity [10] was 4740 mmHg/s, the Activity [11] was 12.26 mmHg and the Activity [12] was 94.26 mmHg. It also gave an Activity [13] of 113.24 mmHg, an Activity [14] of 45.67% and an Activity [15] of 96.04 mmHg. It also gave an Activity [16] of 24.12 mmHg, an Activity [17] of 277 bpm and an Activity [18] of 95.74 mmHg. The Activity [19] was 6146 mmHg/s, the Activity [20] was 4744 mmHg/s and the Activity [21] was -5375 mmHg/s. It also gave an Activity [22] of 268 bpm.
COC(=O)N1CCN(Cc2cccc(NC(=O)Nc3ccc(C)nc3)c2F)CC1 [OMECAMTIV MECARBIL] showed an Activity [23] of 7 mmHg, an Activity [3] of 292 bpm and an Activity [7] of 87.85%. It also gave an Activity [8] of 5.97 mm, an Activity [24] of 322 bpm and an Activity [10] of 6867 mmHg/s. The Activity [12] was 108.91 mmHg, the Activity [25] was -6516 mmHg/s and the Activity [26] was 7.65 mmHg. For the same compound, the Activity [27] was 109.76 mmHg, the Activity [28] was -6628 mmHg/s and the Activity [14] was 58.9%. The Activity [29] was 326 bpm, the Activity [15] was 104.3 mmHg and the Activity [30] was 108.85 mmHg. For the same compound, the Activity [31] was 6320 mmHg/s and the Activity [32] was 6645 mmHg/s.
